In ChEMBL document CHEMBL1255304, “In vitro phenotypic susceptibility of human immunodeficiency virus type 2 clinical isolates to protease inhibitors” (Antimicrob Agents Chemother, 2008):

Legend:
[1] = system: Human immunodeficiency virus 2; test: Antiviral activity against HIV 2 subtype H expressing 10I-34E-40P-41Y-60H-63N-70T-73G-82F-89L-92E protease gene sequence from HIV2 infected patient plasma and PBMC obtained at T1 during compound treatment measured after 13 months; assay type: functional, organism-based; conditions: Human immunodeficiency virus 2, subtype H
Summary of the method: (§1)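 Virus isolated by PBMC coculture from patient samples taken before (T0) or during (T1, T2) protease inhibitor exposure, with protease genes sequenced from plasma and PBMC isolates. Susceptibility was tested in the ANRS PBMC assay, and the 50% inhibitory concentration (IC50) was reported.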

[2] = system: Human immunodeficiency virus 2; test: Antiviral activity against HIV 2 subtype A clinical isolate expressing 14H-17D-43T-68N/D protease gene sequence from HIV2 infected patient plasma and PBMC obtained before compound treatment measured after 13 months; assay type: functional, organism-based; conditions: Human immunodeficiency virus 2, subtype A; summary of the method: as §1
[3] = system: Human immunodeficiency virus 2; test: Antiviral activity against HIV 2 subtype A clinical isolate expressing 5L/F-14Y/H-17G/D-43T-54I/M-62V/A-70R/K-71I protease gene sequence from HIV2 infected patient plasma and PBMC obtained at T1 during compound treatment measured after 13 months; assay type: functional, organism-based; conditions: Human immunodeficiency virus 2, subtype A; summary of the method: as §1
[4] = system: Human immunodeficiency virus 2; test: Antiviral activity against HIV 2 subtype A clinical isolate expressing 14H-60K/N-65E protease gene sequence from HIV2 infected patient plasma and PBMC obtained before compound treatment measured after 13 months; assay type: functional, organism-based; conditions: Human immunodeficiency virus 2, subtype A; summary of the method: as §1
[5] = system: Human immunodeficiency virus 2; test: Antiviral activity against HIV 2 subtype A clinical isolate expressing 54M-65E-71I-74N-90M protease gene sequence from HIV2 infected patient plasma and PBMC obtained at T1 during compound treatment measured after 13 months; assay type: functional, organism-based; conditions: Human immunodeficiency virus 2, subtype A; summary of the method: as §1
[6] = system: Human immunodeficiency virus 2; test: Antiviral activity against HIV 2 subtype A clinical isolate expressing 10I-17D-40D-43I-46V-66V/A-70R/K protease gene sequence from HIV2 infected patient plasma and PBMC obtained before compound treatment measured after 13 months; assay type: functional, organism-based; conditions: Human immunodeficiency virus 2, subtype A; summary of the method: as §1
[7] = system: Human immunodeficiency virus 2; test: Antiviral activity against HIV 2 subtype A clinical isolate expressing 10I-17D-40D-43I-45K/R-46V-54M-64I/V-69K/R-71V/I-90M protease gene sequence from HIV2 infected patient plasma and PBMC obtained at T1 during compound treatment measured after 13 months; assay type: functional, organism-based; conditions: Human immunodeficiency virus 2, subtype A; summary of the method: as §1
[8] = system: Human immunodeficiency virus 2; test: Antiviral activity against HIV 2 subtype A clinical isolate expressing 14H-40D-70K-72R/K-91T/S protease gene sequence from HIV2 infected patient plasma and PBMC obtained before compound treatment measured after 13 months; assay type: functional, organism-based; conditions: Human immunodeficiency virus 2, subtype A; summary of the method: as §1
[9] = system: Human immunodeficiency virus 2; test: Antiviral activity against HIV 2 subtype A clinical isolate expressing 10I-40D-43I-70K-82F-84V-85L-89V-90M-91T/L-98N/K protease gene sequence from HIV2 infected patient plasma and PBMC obtained at T1 during compound treatment measured after 13 months; assay type: functional, organism-based; conditions: Human immunodeficiency virus 2, subtype A; summary of the method: as §1
[10] = system: Human immunodeficiency virus 2; test: Antiviral activity against HIV 2 subtype A clinical isolate expressing 10V/I-40D-43I-56V-70K-82F-84V-89V-90M protease gene sequence from HIV2 infected patient plasma and PBMC obtained at T2 during compound treatment measured after 3 months; assay type: functional, organism-based; conditions: Human immunodeficiency virus 2, subtype A; summary of the method: as §1
[11] = system: Human immunodeficiency virus 2; test: Antiviral activity against HIV 2 subtype B clinical isolate expressing 14Y-61N-99L protease gene sequence from HIV2 infected patient plasma and PBMC obtained before compound treatment measured after 13 months; assay type: functional, organism-based; conditions: Human immunodeficiency virus 2, subtype B\r\n; summary of the method: as §1
[12] = system: Human immunodeficiency virus 2; test: Antiviral activity against HIV 2 subtype B clinical isolate expressing 14Y-19P-33I-61N-71I-75M-84V-90M protease gene sequence from HIV2 infected patient plasma and PBMC obtained at T1 during compound treatment measured after 13 months; assay type: functional, organism-based; conditions: Human immunodeficiency virus 2, subtype B\r\n; summary of the method: as §1
[13] = system: Human immunodeficiency virus 2; test: Antiviral activity against HIV 2 subtype B clinical isolate expressing 14Y-19P-61N-64V-71I-90M-95I protease gene sequence from HIV2 infected patient plasma and PBMC obtained at T2 during compound treatment measured after 3 months; assay type: functional, organism-based; conditions: Human immunodeficiency virus 2, subtype B\r\n; summary of the method: as §1
[14] = system: Human immunodeficiency virus 2; test: Antiviral activity against HIV 2 subtype B clinical isolate expressing 12T-14Y-19P-40N-41D-61N-62I-96S-99L protease gene sequence from HIV2 infected patient plasma and PBMC obtained before compound treatment measured after 13 months; assay type: functional, organism-based; conditions: Human immunodeficiency virus 2, subtype B\r\n; summary of the method: as §1
[15] = system: Human immunodeficiency virus 2; test: Antiviral activity against HIV 2 subtype B clinical isolate expressing 12Q-14R-17G/D-19P-61N-62I-92A protease gene sequence from HIV2 infected patient plasma and PBMC obtained before compound treatment measured after 13 months; assay type: functional, organism-based; conditions: Human immunodeficiency virus 2, subtype B\r\n; summary of the method: as §1
[16] = system: Human immunodeficiency virus 2; test: Antiviral activity against Human immunodeficiency virus type 2 (ISOLATE ROD) after 13 months; assay type: functional, organism-based; conditions: Human immunodeficiency virus 2, ISOLATE ROD
Summary of the method: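 Reference strain ROD was tested in the ANRS PBMC assay alongside the clinical isolates, and the 50% inhibitory concentration (IC50) was reported.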

[17] = Antiviral activity against Human immunodeficiency virus type 1 (BRU ISOLATE) after […]; assay type: functional; conditions: Human immunodeficiency virus 1
[18] = system: Human immunodeficiency virus 2; test: Antiviral activity against HIV 2 subtype H expressing 10I-40P-41Y-60H-63N-70T-73G-89L-92E protease gene sequence from HIV2 infected patient plasma and PBMC obtained before compound treatment measured after 13 months; assay type: functional, organism-based; conditions: Human immunodeficiency virus 2, subtype H; summary of the method: as §1

| SMILES | IC50 [1] [nM] | IC90 [1] [nM] | IC50 [2] [nM] | IC90 [2] [nM] | IC50 [3] [nM] | IC90 [3] [nM] | IC50 [4] [nM] | IC90 [4] [nM] | IC50 [5] [nM] | IC90 [5] [nM] | IC50 [6] [nM] | IC90 [6] [nM] | IC50 [7] [nM] | IC90 [7] [nM] | IC50 [8] [nM] | IC90 [8] [nM] | IC50 [9] [nM] | IC90 [9] [nM] | IC50 [10] [nM] | IC90 [10] [nM] | also measured |
| --- | --- | --- | --- | --- | --- | --- | --- | --- | --- | --- | --- | --- | --- | --- | --- | --- | --- | --- | --- | --- | --- |
| CC(C)CN(C[C@@H](O)[C@H](Cc1ccccc1)NC(=O)O[C@H]1CO[C@H]2OCC[C@H]21)S(=O)(=O)c1ccc(N)cc1 [DARUNAVIR] | 900 | 4700 | 9 | 30 | 600 | 7300 | 10 | 30 | 200 | 1400 | 4 | 30 | 800 | 3000 | 4 | 20 | 500 | 2400 | 1000 | 8100 | IC50 [11]: 2 nM; IC90 [11]: 10 nM; IC50 [12]: 500 nM; IC90 [12]: 3900 nM; IC50 [13]: 700 nM; IC90 [13]: 5100 nM; IC50 [14]: 4 nM; IC90 [14]: 20 nM; IC50 [15]: 10 nM; IC90 [15]: 50 nM; IC50 [16]: 5 nM; IC90 [16]: 20 nM; IC50 [17]: 4 nM; IC90 [17]: 9 nM; IC50 [18]: 4 nM; IC90 [18]: 40 nM |
| Cc1c(O)cccc1C(=O)N[C@@H](CSc1ccccc1)[C@H](O)CN1C[C@H]2CCCC[C@H]2C[C@H]1C(=O)NC(C)(C)C [NELFINAVIR] | 9000 | 24000 | 30 | 300 | 14000 | 110000 | 60 | 800 | 3800 | 53000 | 50 | 400 | 1200 | 15000 | 200 | 400 | > 17600 | > 17600 | 10000 | 81000 | IC50 [11]: 200 nM; IC90 [11]: 1000 nM; IC50 [12]: 14000 nM; IC90 [12]: 107000 nM; IC50 [13]: > 17600 nM; IC90 [13]: > 17600 nM; IC50 [14]: 60 nM; IC90 [14]: 200 nM; IC50 [15]: 40 nM; IC90 [15]: 800 nM; IC50 [16]: 50 nM; IC90 [16]: 900 nM; IC50 [17]: 2 nM; IC90 [17]: 100 nM; IC50 [18]: 40 nM; IC90 [18]: 300 nM |
| COC(=O)N[C@H](C(=O)N[C@@H](Cc1ccccc1)[C@@H](O)CN(Cc1ccc(-c2ccccn2)cc1)NC(=O)[C@@H](NC(=O)OC)C(C)(C)C)C(C)(C)C [ATAZANAVIR] | 1900 | 15000 | 70 | 200 | 300 | 2100 | 40 | 300 | 400 | 1800 | 100 | 300 | 200 | 1800 | 40 | 200 | 40 | 1300 | 400 | 3000 | IC50 [11]: 60 nM; IC90 [11]: 300 nM; IC50 [12]: 2200 nM; IC90 [12]: 17000 nM; IC50 [13]: 200 nM; IC90 [13]: 1400 nM; IC50 [14]: 200 nM; IC90 [14]: 400 nM; IC50 [15]: 30 nM; IC90 [15]: 300 nM; IC50 [16]: 30 nM; IC90 [16]: 100 nM; IC50 [17]: 7 nM; IC90 [17]: 30 nM; IC50 [18]: 100 nM; IC90 [18]: 500 nM |
